Here are results for 14 molecules from PubChem BioAssay.

Assay [1] can be described thus: Her2 expression decrease, cell viability multiplex – SKBR3 breast tumor cells, AlphaScreen, ATP viability, primary screen (AID 461;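 active = Her2 level under about 52% in both replicate screens, with viability over 70% of control, limit read from the data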;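 as to Her2 level: lower value means less Her2 protein in the cells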;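 as to viability: percent of carrier control wells set as 100% viability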). Conditions: SKBR3 Her2 protein level, 18-24 h, measured here: SKBR3 viability, ATP luminescence, at 10 µM. (In general: Bead proximity is the source of the signal in Alpha formats.)
Assay [2] deals with Receptor tyrosine-protein kinase erbB-2 (Homo sapiens) (UniProt P04626). The assay is described as above. Conditions: 18-24 h, at 10 µM, stronger effect = lower value.
Assay [3] can be described thus: reduced viability of SK-BR-3 breast cancer cells – cell-based, 24 h, human, pilot screen (AID 572;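 active = viability at or below 10% of carrier control in both of two separate runs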;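 also: compound exposure lasted between 18 and 24 h rather than exactly 24 h; 100% = carrier-treated control wells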). As to conditions: SK-BR-3 viability, CellTiter-Glo luminescence, at 10 µM, stronger effect = lower value.
The nature of assay [4]: HUVEC growth inhibition – cell-based, human, primary screen (AID 575;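 active = viability at or below 30% in both replicate assays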;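 also: 100% = median of untreated cell wells with 0.1% DMSO on each plate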). As to conditions: HUVEC proliferation, CellTiter-Glo luminescence, 72 h; at 10 µM; stronger effect = lower value. The method, boiled down:
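System – primary HUVEC, no more than 12 passages · Medium – Low-serum (2% FBS) EBM, supplemented · Times – 72 h exposure, 37 °C, 5% CO2, 30 min RT equilibration · Measured by – luminescent ATP assay · Read-out – % viability relative to median vehicle-well signal on each plate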
In general terms: Cellular ATP, detected with luciferase, serves as a proxy for viable cell number.

A short description of assay [5]: H69AR cell proliferation blockers – human, duplicate replicates, primary screen (AID 580;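 active = viability at or under a set limit in both replicates, limit being median viability minus 3 SD, cut at about 48% in these data, passing the limit was not always enough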;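 also: 100% = mean luminescence of untreated wells and 0% = no signal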). As to conditions: H69AR lung tumor cells viability, ATP luminescence, 72 h; at 10 µM; stronger effect = lower value.
Assay [6] in a line: MRP1 drug-resistance reversers in H69AR cells – cell-based, doxorubicin co-treatment, pilot screen (AID 601). Conditions: CellTiter-Glo, 72 h, at 10 µM; for differential viability (reversal): stronger effect = higher value.
Assay [7] is described as follows: yeast transport mutant growth inhibition pilot in 384-well plates, post-Golgi transport modulator project (AID 636; in the data active = inhibition above about 31%). Conditions: absorbance 615 nm, about 18 h, stronger effect = higher value.
Assay [8] is described as follows: growth suppression of yeast trafficking mutant, preliminary HTS, modulators of trafficking downstream of Golgi apparatus project, 1536-format plate, OD 615 nm (AID 637; in the data active = inhibition above about 30%). Conditions: yeast transport mutant growth, absorbance 615 nm, 18 h; stronger effect = higher value.
Setting [9] is: H69AR cells + 2 uM doxorubicin, measured here: viability with 2 uM doxorubicin, stronger effect = lower value.
Setting [10] is: H69AR cells, compound alone cytotoxicity.

Active and inactive are the calls of the source.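 The calls were made as follows, unless noted: active = viability loss from added drug above about 55%, and viability with drug at most 40%, in both replicates (limit read from the data, passing the limit was not always enough); inconclusive = both conditions met in only one replicate; inactive = neither replicate meets both conditions.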

Sequence of Receptor tyrosine-protein kinase erbB-2 (Homo sapiens) (P04626 whole entry, looked up): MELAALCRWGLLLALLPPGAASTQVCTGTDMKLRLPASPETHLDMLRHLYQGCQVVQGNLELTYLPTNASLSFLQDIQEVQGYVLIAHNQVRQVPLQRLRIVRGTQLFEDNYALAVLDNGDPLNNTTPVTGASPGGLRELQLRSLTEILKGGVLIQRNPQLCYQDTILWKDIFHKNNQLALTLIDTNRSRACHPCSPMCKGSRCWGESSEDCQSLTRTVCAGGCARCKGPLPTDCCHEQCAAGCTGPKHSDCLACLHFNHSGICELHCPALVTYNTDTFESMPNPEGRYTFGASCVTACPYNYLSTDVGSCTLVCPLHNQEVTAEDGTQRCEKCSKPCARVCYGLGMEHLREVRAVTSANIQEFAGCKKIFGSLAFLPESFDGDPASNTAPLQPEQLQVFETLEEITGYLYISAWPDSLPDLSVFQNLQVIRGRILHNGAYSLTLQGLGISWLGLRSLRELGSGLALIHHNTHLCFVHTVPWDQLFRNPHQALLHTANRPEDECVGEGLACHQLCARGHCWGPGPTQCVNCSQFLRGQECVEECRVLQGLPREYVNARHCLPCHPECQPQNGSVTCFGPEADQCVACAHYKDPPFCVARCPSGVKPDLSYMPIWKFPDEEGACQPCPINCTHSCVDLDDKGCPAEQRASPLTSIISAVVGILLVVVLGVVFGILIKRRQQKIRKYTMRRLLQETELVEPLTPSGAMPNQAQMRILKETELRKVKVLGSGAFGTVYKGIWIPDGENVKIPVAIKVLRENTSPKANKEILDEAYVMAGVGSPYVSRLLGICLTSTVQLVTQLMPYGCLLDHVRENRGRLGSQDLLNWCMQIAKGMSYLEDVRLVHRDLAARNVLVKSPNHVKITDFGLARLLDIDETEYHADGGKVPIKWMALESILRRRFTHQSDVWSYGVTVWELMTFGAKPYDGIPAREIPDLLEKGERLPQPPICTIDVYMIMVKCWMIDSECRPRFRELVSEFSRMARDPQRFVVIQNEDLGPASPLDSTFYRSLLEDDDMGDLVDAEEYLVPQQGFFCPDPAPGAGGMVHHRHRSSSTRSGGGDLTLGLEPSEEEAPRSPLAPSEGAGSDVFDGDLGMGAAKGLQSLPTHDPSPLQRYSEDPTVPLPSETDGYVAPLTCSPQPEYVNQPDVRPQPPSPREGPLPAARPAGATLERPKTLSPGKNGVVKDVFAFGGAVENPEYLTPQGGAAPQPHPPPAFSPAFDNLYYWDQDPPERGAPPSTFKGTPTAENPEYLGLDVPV

Broadly, the viability is a read-out of living cells in per cent, often relative to untreated cells. For orientation: inhibition means the change of the read-out against control, counted positive when it falls. `COc1ccc(C(CNC(=O)c2cc(C)oc2C)N2CCOCC2)cc1` (stereo not given): the viability was 126% in assay [1]; 126% (inactive) in assay [3]; 91.6% (inactive) in assay [4]; 101% (inactive) in assay [5]; 110% in assay [6] (setting [9]); 101% in assay [6] (setting [10]). For the same molecule, the Her2 level in assay [2] was 96.5% (inactive). In assay [6] (H69AR cells + 2 uM doxorubicin), the differential viability (reversal) is -9.67% (inactive). For the same molecule, the results for the inhibition in assay [7] and in assay [8] were -3.64% (inactive) and -0.32% (inactive), respectively.
Consider `CCCc1nnc2n1N=C(c1ccc(OC)c(OC)c1)CS2`, for which the viability was 85% in assay [1]; 85% (inactive) in assay [3]; 68.7% (inactive) in assay [4]; 69.9% (inactive) in assay [5]; 66.8% in assay [6] (setting [9]); 69.9% in assay [6] (setting [10]). In addition, the Her2 level in assay [2] is 80% (inactive). Moreover, the differential viability (reversal) in assay [6] (H69AR cells + 2 uM doxorubicin) is 3.1% (inactive). For the same molecule, the results for the inhibition in assay [7] and in assay [8] were -5.33% (inactive) and 2.62% (inactive), respectively.
Consider `O=C(CN(C(=O)CCNC(=O)c1ccco1)c1ccccc1)NC1CCCC1`, for which the viability is 93% in assay [1]; 93% (inactive) in assay [3]; 103% (inactive) in assay [4]; 93.5% (inactive) in assay [5]; 98.9% in assay [6] (setting [9]); 93.5% in assay [6] (setting [10]). Also, the Her2 level in assay [2] was 112% (inactive). Further, the differential viability (reversal) in assay [6] (H69AR cells + 2 uM doxorubicin) is -5.44% (inactive). The inhibition in assay [7] is 2.53% (inactive); in assay [8], 33.5% (active).
For `Cn1c(Cc2csc(N)n2)nnc1SCC(=O)NCc1ccccc1`, the viability in assay [1] was 93%; in assay [3] it was 93% (inactive); in assay [4], 114% (inactive); in assay [5], 100% (inactive); in assay [6] (setting [9]), 111%; in assay [6] (setting [10]), 100%. Moreover, the Her2 level in assay [2] was 99.5% (inactive). Further, in assay [6] (H69AR cells + 2 uM doxorubicin), the differential viability (reversal) was -11.2% (inactive). Moreover, the inhibition in assay [7] was 0.39% (inactive); in assay [8], -4.52% (inactive).
For `COc1ccccc1OCCn1c(=O)sc2ccccc21`, the viability in assay [1] is 95%; in assay [3], 95% (inactive); in assay [4], 89.6% (inactive); in assay [5] it was 99.6% (inactive); in assay [6] (setting [9]), 108%; in assay [6] (setting [10]) it was 99.6%. In addition, in assay [2], the Her2 level was 93% (inactive). In assay [6] (H69AR cells + 2 uM doxorubicin), the differential viability (reversal) was -8.55% (inactive). In addition, the results for the inhibition in assay [7] and in assay [8] were -1.05% (inactive) and -7.94% (inactive), respectively.
Regarding `CCOc1ccc(Oc2nc(Nc3ccc(C)cc3)nc(N(C)C)n2)nn1`, the viability in assay [1] is 85.5%; in assay [3], 85.5% (inactive); in assay [4], 89.3% (inactive); in assay [5] it was 95.3% (inactive); in assay [6] (setting [9]), 84%; in assay [6] (setting [10]), 95.3%. The Her2 level in assay [2] is 92% (inactive). Also, in assay [6] (H69AR cells + 2 uM doxorubicin), the differential viability (reversal) was 11.3% (inactive). The inhibition in assay [7] was -4.19% (inactive); in assay [8], 1.97% (inactive).
Regarding `COc1ccccc1OCCSc1nc2ccccc2c(=O)[nH]1`, the viability is 81.5% in assay [1]; 81.5% (inactive) in assay [3]; 84.6% (inactive) in assay [4]; 95.2% (inactive) in assay [5]; 80.1% in assay [6] (setting [9]); 95.2% in assay [6] (setting [10]). Moreover, the Her2 level in assay [2] was 105% (inactive). For the same molecule, the differential viability (reversal) in assay [6] (H69AR cells + 2 uM doxorubicin) is 15.1% (inactive). The values for the inhibition in assay [7] and in assay [8] were -3.97% (inactive) and -4% (inactive), respectively.
`COC(=O)C1=C(C)NC(=O)C1(NC(=O)c1cccnc1)C(F)(F)F` (stereo not given): the viability in assay [1] was 126%; in assay [3], 126% (inactive); in assay [4], 99.4% (inactive); in assay [5], 103% (inactive); in assay [6] (setting [9]) it was 88.7%; in assay [6] (setting [10]), 103%. For the same molecule, the Her2 level in assay [2] was 96.5% (inactive). In addition, the differential viability (reversal) in assay [6] (H69AR cells + 2 uM doxorubicin) is 14% (inactive). Also, the figures for the inhibition in assay [7] and in assay [8] were -2.5% (inactive) and 0.55% (inactive), respectively.
Turning to `Cn1c(COc2ccc(Cl)cc2)nnc1SCC(=O)NC1CCCCC1`, the viability in assay [1] is 77%; in assay [3] it was 77% (inactive); in assay [4] it was 89.5% (inactive); in assay [5], 103% (inactive); in assay [6] (setting [9]), 94%; in assay [6] (setting [10]), 103%. For the same molecule, in assay [2], the Her2 level is 108% (inactive). The differential viability (reversal) in assay [6] (H69AR cells + 2 uM doxorubicin) was 9.25% (inactive). The inhibition is 2.13% (inactive) in assay [7] and 20.8% (inactive) in assay [8].
For `O=C1CCCC2=C1C(c1ccsc1)CC(=O)N2c1ccccc1` (stereo not given), the viability was 90.5% in assay [1]; 90.5% (inactive) in assay [3]; 113% (inactive) in assay [4]; 92.4% (inactive) in assay [5]; 95.7% in assay [6] (setting [9]); 92.4% in assay [6] (setting [10]). The Her2 level in assay [2] was 96% (inactive). The differential viability (reversal) in assay [6] (H69AR cells + 2 uM doxorubicin) was -3.37% (inactive). Besides, the inhibition was -3.29% (inactive) in assay [7] and -3.82% (inactive) in assay [8].
As for `O=C(Cn1nnc(-c2ccc(CN3CCOCC3)cc2)n1)NC1CCCCC1`, the viability is 108% in assay [1]; 108% (inactive) in assay [3]; 106% (inactive) in assay [4]; 101% (inactive) in assay [5]; 97.1% in assay [6] (setting [9]); 101% in assay [6] (setting [10]). In assay [2], the Her2 level was 104% (inactive). Besides, the differential viability (reversal) in assay [6] (H69AR cells + 2 uM doxorubicin) is 4.09% (inactive). In addition, the results for the inhibition in assay [7] and in assay [8] were -5.73% (inactive) and 3.28% (inactive), respectively.
Consider `CC(C)(C)n1ncc2c(=O)n(CC(=O)NCCc3ccccc3)cnc21`, for which the viability was 88% in assay [1]; 88% (inactive) in assay [3]; 107% (inactive) in assay [4]; 90.9% (inactive) in assay [5]; 95.8% in assay [6] (setting [9]); 90.9% in assay [6] (setting [10]). Also, in assay [2], the Her2 level is 108% (inactive). Further, the differential viability (reversal) in assay [6] (H69AR cells + 2 uM doxorubicin) is -4.92% (inactive). The values for the inhibition in assay [7] and in assay [8] were 0.92% (inactive) and -6.13% (inactive), respectively.
With `COC(=O)CNC(=O)c1c(C)cc(=O)oc1C`, the viability is 89.5% in assay [1]; 89.5% (inactive) in assay [3]; 90.3% (inactive) in assay [4]; 97.1% (inactive) in assay [5]; 91.4% in assay [6] (setting [9]); 97.1% in assay [6] (setting [10]). Also, in assay [2], the Her2 level is 104% (inactive). For the same molecule, the differential viability (reversal) in assay [6] (H69AR cells + 2 uM doxorubicin) is 5.65% (inactive). The figures for the inhibition in assay [7] and in assay [8] were -4.27% (inactive) and -8.55% (inactive), respectively.
For the molecule `CCCCP(=O)(CCCC)c1ccccc1C(=O)O`, the viability is 110% in assay [1]; 110% (inactive) in assay [3]; 90% (inactive) in assay [4]; 107% (inactive) in assay [5]; 94.2% in assay [6] (setting [9]); 107% in assay [6] (setting [10]). Besides, the Her2 level in assay [2] is 104% (inactive). Moreover, the differential viability (reversal) in assay [6] (H69AR cells + 2 uM doxorubicin) was 12.9% (inactive). Also, the inhibition in assay [7] is 1.82% (inactive); in assay [8], -2.46% (inactive).
